Laboratory results taken from ChEMBL document CHEMBL3244012, “Guanylhydrazones with potential antileukemic activity. 2. Synthesis and structure-activity relationships of analogues of 4,4'-diacetyl-N,N'-diphenylurea bis(guanylhydrazone)” (J Med Chem, 1978).
pIC50: −log10 of the molar value.

Experiments:
TA3 = assay: Cytotoxicity against mouse TA3 cells assessed as growth inhibition after 3 days; assay type: functional; details: TA3, 72 h, read-out: ID50 (the source's name)
Method in brief: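 Mouse mammary adenocarcinoma TA-3 cells grown in stationary tubes in RPMI 1640 with 10% horse serum; 50 000 cells inoculated with compound in medium, incubated upright 3 days. Growth read by protein assay; control growth six- to tenfold. Five tubes per concentration; inhibitory compounds retested at least twice. ID50 = 50% inhibitory concentration, between-test variation within ±10%.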

[1] = molecular target: T1, DNA polymerase alpha catalytic subunit (Mus musculus) (UniProt P33609); assay: Inhibition of DNA polymerase alpha isolated from mouse L1210 cells assessed as reduction in DNA synthesis by cell-free system based assay
T1 sequence (whole entry): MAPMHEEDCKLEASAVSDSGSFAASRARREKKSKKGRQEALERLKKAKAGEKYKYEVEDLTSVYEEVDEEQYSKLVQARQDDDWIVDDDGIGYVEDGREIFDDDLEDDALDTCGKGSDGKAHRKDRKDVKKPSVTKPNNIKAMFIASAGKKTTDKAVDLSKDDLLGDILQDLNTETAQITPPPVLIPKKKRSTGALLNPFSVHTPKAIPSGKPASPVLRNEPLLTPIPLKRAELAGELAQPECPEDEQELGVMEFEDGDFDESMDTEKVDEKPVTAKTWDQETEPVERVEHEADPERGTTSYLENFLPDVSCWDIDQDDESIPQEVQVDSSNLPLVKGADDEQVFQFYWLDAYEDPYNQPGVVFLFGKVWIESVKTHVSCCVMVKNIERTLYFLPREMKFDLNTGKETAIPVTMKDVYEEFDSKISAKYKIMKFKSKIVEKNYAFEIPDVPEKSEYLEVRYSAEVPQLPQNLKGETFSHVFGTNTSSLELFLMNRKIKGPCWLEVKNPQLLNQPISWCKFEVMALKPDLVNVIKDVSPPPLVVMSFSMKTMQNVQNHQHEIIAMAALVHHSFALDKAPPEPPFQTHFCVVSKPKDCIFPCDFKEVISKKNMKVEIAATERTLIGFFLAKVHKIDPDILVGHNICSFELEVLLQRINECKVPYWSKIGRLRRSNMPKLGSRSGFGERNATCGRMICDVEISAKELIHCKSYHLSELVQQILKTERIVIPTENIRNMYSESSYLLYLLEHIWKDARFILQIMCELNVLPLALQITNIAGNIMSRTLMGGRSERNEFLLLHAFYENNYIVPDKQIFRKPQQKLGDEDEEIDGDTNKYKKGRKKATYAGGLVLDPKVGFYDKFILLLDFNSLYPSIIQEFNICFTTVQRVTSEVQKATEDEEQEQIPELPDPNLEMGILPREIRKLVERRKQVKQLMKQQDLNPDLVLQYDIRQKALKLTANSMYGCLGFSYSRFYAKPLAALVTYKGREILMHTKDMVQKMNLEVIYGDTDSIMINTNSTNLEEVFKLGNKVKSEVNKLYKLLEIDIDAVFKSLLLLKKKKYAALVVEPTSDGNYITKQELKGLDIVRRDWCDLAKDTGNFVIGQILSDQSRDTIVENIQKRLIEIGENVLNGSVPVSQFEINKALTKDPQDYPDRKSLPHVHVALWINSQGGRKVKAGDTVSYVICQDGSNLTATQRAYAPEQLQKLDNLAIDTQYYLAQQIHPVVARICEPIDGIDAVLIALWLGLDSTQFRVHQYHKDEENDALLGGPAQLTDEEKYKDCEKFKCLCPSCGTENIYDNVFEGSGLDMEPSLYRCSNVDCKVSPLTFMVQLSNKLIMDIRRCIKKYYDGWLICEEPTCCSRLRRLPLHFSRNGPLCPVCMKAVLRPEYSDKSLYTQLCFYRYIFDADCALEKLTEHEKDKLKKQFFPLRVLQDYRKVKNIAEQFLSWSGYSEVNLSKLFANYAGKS
Method in brief: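 DNA polymerase α taken as a crude extract of mouse L1210 leukemia cells, assayed in a Bollum-type cell-free DNA synthesis system. Compounds added at different concentrations to the assay mixture before enzyme; initial reaction velocity measured.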

L1210 = assay: Antitumor activity against mouse L1210 cells allografted in DBA/2J mouse assessed as survival at 30 mg/kg, ip dosed once daily on days 1 to 3 (reference value: 8.2 +/- 1.1 days); assay type: functional; details: route intraperitoneal
[2] = Solubility in aqueous solvents; assay type: physicochemical; details: buffer

Br.Br.C/C(=N/NC(=N)N)c1ccc(NC(=O)NCc2ccc(/C(C)=N/NC(=N)N)cc2)cc1
pIC50 (TA3): 4.70
inhibitory concentration [1]: 110 µM
Survival (L1210): 23 days

C/C(=N\NC(=N)N)c1ccc(N(C)C(=O)N(C)c2ccc(/C(C)=N/NC(=N)N)cc2)cc1
pIC50 (TA3): 4.00
inhibitory concentration [1]: 310 µM
Survival (L1210): 1.7 days

C/C(=N\NC(=N)N)c1ccc(NC(=O)Oc2ccc(/C(C)=N/NC(=N)N)cc2)cc1
pIC50 (TA3): 3.74
inhibitory concentration [1]: 170 µM

C/C(=N\NC(=N)N)c1ccc(NC(=O)Nc2ccc(/C(C)=N/NC(=N)N)cn2)nc1
pIC50 (TA3): 5.15
inhibitory concentration [1]: 160 µM
Survival (L1210): 11 days

C/C(=N/NC(=N)N[N+](=O)[O-])c1ccc(NC(=O)Nc2ccc(/C(C)=N\NC(=N)N[N+](=O)[O-])cc2)cc1
solubility [2]: Insoluble

Br.Br.C/C(=N\NC(=N)N)c1ccc(NC(=O)N(C)c2ccc(/C(C)=N/NC(=N)N)cc2)cc1
pIC50 (TA3): 3.74
inhibitory concentration [1]: 80 µM
Survival (L1210): 14.3 days

C/C(=N/NC(N)=S)c1ccc(NC(=O)Nc2ccc(/C(C)=N/NC(N)=S)cc2)cc1
solubility [2]: Insoluble

Br.Br.C/C(=N\NC(=N)N)c1ccc(CNC(=O)NCc2ccc(/C(C)=N/NC(=N)N)cc2)cc1
pIC50 (TA3): 4.05
Survival (L1210): 10.7 days

Br.Br.C/C(=N/NC(=N)N)c1ccc(CNC(=O)N(Cc2ccc(/C(C)=N/NC(=N)N)cc2)N=O)cc1
pIC50 (TA3): < 4.00
inhibitory concentration [1]: 230 µM
Survival (L1210): 10.5 days

C/C(=N\NC(=N)N)c1ccc(NC(=O)Nc2ccc(/C(C)=N/NC(=N)N)cc2)cc1
pIC50 (TA3): 5.22
inhibitory concentration [1]: 60 µM

C/C(=N\O)c1ccc(NC(=O)Nc2ccc(/C(C)=N/O)cc2)cc1
solubility [2]: Insoluble

C/C(=N\NC(=N)N)c1ccc(NC(=O)Nc2ccc(/C(C)=N/NC(=N)N)cn2)cc1
pIC50 (TA3): 5.15
Survival (L1210): 11.3 days
